# KCNQ1 pot = potentiates or activates the human KCNQ1 potassium channel. CHO-K1 KCNQ1, thallium flux FluxOR fluorescence; hits give high values. P51787. AID 2648. hit rate 0.35% among 310,000. B-score at 10 µM;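 active = fluorescence ratio B-score, a plate-corrected score, at least three library SD, with initial intensity B-score within 5 SD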
#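 Medium – assay buffer, equal DMSO in all wells · Material – CHO-K1 cell line with stable KCNQ1 potassium channel expression · Signal – kinetic FluxOR thallium fluorescence, 10-s 1-Hz baseline, 110-s post-stimulus read · Compound – single concentration per compound, DMSO matched to controls · Schedule – 37 °C overnight plating, 90-min dark dye load, 20-min compound pretreatment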
# KCNK3 inh = human KCNK3 channel inhibition, primary screen; O14649; hit rate 0.84% among 340,000; AID 602410; B-score at 10 µM; CHO-KCNK3 thallium flux, FluxOR fluorescence; hits give low values;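 active = B-score under library mean minus 4 SD, starting fluorescence ratio at most library mean plus 5 SD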;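 also: more negative B-score means stronger inhibition of thallium flux through KCNK3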
# Kir21 inh = inhibitors of mouse Kir2.1 inward-rectifier potassium channel. P35561. HEK293-Kir2.1, FluxOR thallium flux fluorescence; hits give low values. B-score at 10 µM. hit rate 0.85% among 310,000;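 active = fluorescence ratio B-score at or below minus 3 SD of library scores, with starting-brightness B-score within 2 SD, cut at about -4.2 in these data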;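 also: channel flux triggered by added potassium and thallium sulfate stimulus; B-score of peak minus minimum fluorescence over baseline after thallium stimulus; more negative B-score means stronger Kir2.1 block with less thallium influx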
# KCNQ1 block = human KCNQ1 channel inhibition; CHO-K1 KCNQ1, FluxOR thallium flux fluorescence; hits give high values; hit rate 1.3% among 310,000; B-score at 10 µM; P51787; AID 2642;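 active = compounds whose thallium flux B-score, printed positive for inhibition, exceeds three library SD while starting fluorescence stays within three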;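 also: channel opened by potassium depolarization with thallium stimulus after 20 min compound exposure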
# hERG protect = hERG (human) protection from proarrhythmic block | activation (rescue from dofetilide block), less the hit threshold, % at 10 µM | AID 1511 | hit rate 0.51% among 310,000 | CHO-hERG, FluxOR thallium flux, dofetilide IC70 present | Q12809;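 active = activation above the mean of controls blocked by dofetilide plus 5 SD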;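 also: thallium influx through hERG after potassium depolarization seen as dye fluorescence rise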
# KCNK9 inh = inhibitors of human KCNK9 two-pore domain potassium channel | HEK293 KCNK9, FluxOR thallium flux fluorescence; hits give low values | Q9NPC2 | hit rate 1.2% among 310,000 | B-score at 10 µM;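 active = ratio B-score over 3 SD below the library mean, with starting fluorescence within 5 SD of its mean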;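 also: negative B-score means less thallium flux so channel inhibition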
# KCNK9 block conf = human KCNK9 inhibitor confirmation; hit rate 43% among 4,900; shares compounds with KCNK9 inh; HEK293 KCNK9 cells, FluxOR thallium flux fluorescence; AID 492992; inhibition, % at 10 µM;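 active = thallium signal inhibited by more than 5 SD of the compound-free buffer control wells, on both duplicate plates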;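 also: 0% = assay buffer control wells without compound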
# Kir2-1 spec = selectivity of KCNK9 modulators against mouse Kir2.1; inhibition, % at 10 µM; AID 492993; hit rate 4% among 4,900; shares compounds with KCNK9 inh; Kir2.1 cells, FluxOR thallium flux fluorescence;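 active = thallium signal drop more than 5 SD beyond the mean of the no-compound control wells, seen in both duplicate plates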;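 also: signal is fluorescence rise after thallium addition divided by baseline fluorescence; plate controls were assay buffer only for no effect and full block by chlorpromazine control for full effect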
# HEK293 Tl ctr = second check of KCNK9 modulator effects in non-induced HEK293 cells; inhibition, % at 10 µM; hit rate 40% among 4,900; AID 492997; shares compounds with KCNK9 inh; FluxOR thallium flux;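 active = thallium signal drop beyond 5 SD of the untreated control mean, on both duplicate plates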;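 also: plate controls were buffer only IC0 wells for no effect and SID17386958 at its maximal inhibitory level for full effect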
# Numbers without * were called inactive; i = inactive; . = no result shown. Only some compounds are listed: those with a hit (about 3.7% of all), similar ones and a draw of the others.
SMILES,KCNQ1 pot,KCNK3 inh,Kir21 inh,KCNQ1 block,hERG protect,KCNK9 inh,KCNK9 block conf,Kir2-1 spec,HEK293 Tl ctr
Cc1ccc(NC2(c3nnnn3-c3c(C)cccc3C)CCCCC2)cc1,i,i,0.74,i,-6,-8.9*,48%*,i,44%*
Nc1ccc(C(=O)NN2C(=O)[C@H](Cl)C2c2ccc(Cl)cc2)cc1 (stereo partly drawn),.,i,.,.,.,.,.,.,.
O=C(CSc1nccc(-c2cccs2)n1)Nc1ccc(F)c(Cl)c1,i,i,-0.84,i,-2,-8.2*,i,i,37%*
Cn1c(SCC(=O)NCc2ccccc2)ncc(C(=O)Nc2ccccc2)c1=O,i,i,-0.5,i,-4,i,.,.,.
CCOC(=O)c1ccc(NC(=O)COc2ccc(CNCCO)cc2OCC)cc1,i,i,1.5,i,-7,i,.,.,.
COc1ccc2c(c1OC)OCC2C (stereo not drawn),.,i,.,.,.,.,.,.,.
CCC1=C(OC(=O)N(CC)CC)N2C(=O)OC(=NCCc3c[nH]c4ccccc34)[C@]2(Cc2ccccc2)[C@H]2C1=CC[C@H]1C(=O)N(C)C(=O)[C@H]12,i,i,1.2,i,-11,-9.5*,41%*,i,40%*
CCOc1ccc(-n2cc(-c3ccccc3)c3c(=O)[nH]cnc32)cc1,i,i,1.7,i,-9,i,.,.,.
O=C(NCC(c1ccc(F)cc1)N1CCOCC1)c1nn(-c2ccccc2)c(=O)c2ccccc12 (stereo not drawn),.,i,.,.,.,.,.,.,.
C[C@@H](C(=O)NNC(=O)c1ccc(Cl)cc1)N1C(=O)C2CC=CCC2C1=O (stereo partly drawn),.,i,.,.,.,.,.,.,.
Cc1ccc(OCc2cc(C(=O)N3CC4C[C@@H]5CC3C[C@H](C4)C5)no2)cc1C,i,i,0.04,i,-5,i,.,.,.
CC(C)Nc1nc(NC(C)C)nc(SCCOC(=O)Nc2ccc(Cl)cc2Cl)n1,i,i,-0.18,i,-9,i,i,i,i
Cc1[nH]c2ccc(F)cc2c1CCN(Cc1ccncc1)C(=S)Nc1cccc(F)c1,i,i,-0.46,7*,-11,-8.1*,36%*,i,27%*
Cc1cc(C)c(S(=O)(=O)Nc2ccc(N(C)C)cc2)c(C)c1-n1cnnn1,i,i,-1.1,i,-13,i,.,.,.
COc1ccc(C2C(C(=O)c3ccco3)=C(O)C(=O)N2c2nnc(C)s2)cc1 (stereo not drawn),i,i,-1.8,i,-9,i,.,.,.
Fc1ccccc1Cc1noc(CN2CCN(Cc3ccc4c(c3)OCO4)CC2)n1,i,i,0.44,i,-14,i,.,.,.
O=C(c1cc(COc2ccc(F)cc2F)on1)N1CCCC(c2ccccc2)C1 (stereo not drawn),i,i,0.3,i,-8,i,i,i,36%*
COc1ccc(C#Cc2ccc3c(=O)c4ccccc4n(C)c3c2)cc1,i,i,1.1,i,-15,i,i,i,i
COc1cccc(NC(=O)N(CCCN2CCOCC2)C(C)c2cc3cccc(OC)c3o2)c1 (stereo not drawn),i,i,-0.04,i,-2,-8.3*,40%*,i,31%*
COc1cccc(CN(C)c2nc(-c3cccs3)nc3ccccc23)c1,i,i,-0.54,i,-22,-9.2*,54%*,i,41%*
COc1ccccc1NC(=O)C(C)OC(=O)C1COc2ccccc2O1 (stereo not drawn),.,i,.,.,.,.,.,.,.
CN(Cc1ccccc1Cl)C(=O)C1CCC(=O)N(C2CCCCCC2)C1 (stereo not drawn),i,i,0.19,i,-8,i,.,.,.
CC(C)CCNC(=O)c1onc(CSc2ccc(F)cc2)c1C(=O)NCCC(C)C,i,i,-0.69,7*,-3,i,i,i,i

# Screening data deposited in PubChem BioAssay by Johns Hopkins Ion Channel Center.
